The values that follow come from the EternaBench riboswitch data.

The term apparent Kd denotes a dissociation constant that holds for the conditions of the assay.

The subject of the data set is MS2 coat protein. The data set can be described thus: apparent Kd, MS2 coat protein; higher = weaker binding; RNA-MaP array; FMN 200 µM where present. In a few lines:
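Green signal from SNAP-549-labelled MS2 coat protein was normalised to red-channel RNA signal and to the median Fmax of control clusters. The protein was titrated from 0.7 or 1.5 nM, doubling to 3 µM, without and then with constant ligand, over designs transcribed by stalled E. coli RNA polymerase on Illumina sequencing-chip clusters, in 100 mM Tris-HCl pH 7.5, 80 mM KCl, 4 mM MgCl2, BSA, DTT, yeast tRNA and Tween-20. The apparent Kd is the median of filtered per-cluster binding-curve fits.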

[1] abbreviates: designed as: OFF switch for flavin mononucleotide, no ligand.
Setting [2] is: ligand present: flavin mononucleotide, designed as: OFF switch for flavin mononucleotide.
Where [3] appears, read: designed as: ON switch for flavin mononucleotide, no ligand.
The mark [4] stands for this setting: ligand present: flavin mononucleotide, designed as: ON switch for flavin mononucleotide.

With “CUGGUUGUCGAGGAUAUGCACCGGCUCGCUGACGCAGAAGGCGACACAUGAGGAUCACCCAUGUCGGUUCGCGA”, the “apparent Kd” value under setting [1] turned out to be 15.6 nM and the “apparent Kd” value under setting [2] worked out at 31.3 nM.

With “AUAUUUUUGUAGAAGGUACGUGAUUAGUCAAAGUAAGGAUAUACUGACAUGAGGAUCACCCAUGUUUUAAUAGUUAACAGUUCU”, the “apparent Kd” value turned out to be 12.9 nM under setting [3] and 8.01 nM under setting [4].

As to “ACACAUGAGGAUCACCCAUGUAGCUGGCGUCUGUGCCAGCCACAGGAUAUACGGCAACACAAGCCGUAGAAGGGUGAUAAACAC”, the “apparent Kd” value turned out to be 85.3 nM under setting [3] and 36.5 nM under setting [4].

For “CUUGUUUAUGUGAGGAUAUACUGUUAGUAAUGUUUGUAGAAGGUACAUGAGGAUCACCCAUGUUUAUUUUUUUU”, the “apparent Kd” value amounted to 20.5 nM under setting [1] and 19.7 nM under setting [2].

With “UUCGGCAGUGCAGGAUAUCUAGAGAAACACCUAAGAGAAGGGCAAACAUGAGGAUCACCCAUGUUUGGCGUGAGGUGAAGUUAG”, the “apparent Kd” value came to 5.99 nM under setting [1] and 6.02 nM under setting [2].

On to “GCCUUAUCCGUCAGGAUAUACAGCCGCUAGUUGUUGUAGAAGGGACAUGAGGAUCACCCAUGUACGUACCAUUG”, for which the “apparent Kd” value under setting [1] was found to be 20.3 nM and the “apparent Kd” value under setting [2] came out at 30.7 nM.

As to “UUGUUGUAUGUAGGAUAUGCAUAUUAUUAUUGUGCAGAAGGACAUGAGGAUCACCCAUGUAUAUUAUUAUUAUAUGUUAUAUAU”, the “apparent Kd” value was 30.6 nM under setting [1] and 37.4 nM under setting [2].

In the case of “GCCAUCGCAUGAGGAUAUGCUCCCGUUUCGGGAGCAGAAGGCAUGUCAUAAGACAUGAGGAUCACCCAUGUAGUUAAGAUGGCA”, the “apparent Kd” value runs as follows: under setting [3], 723 nM; under setting [4], 32.5 nM.

In the case of “GGUUGUCAUCGUCAUCCUUUCGGUACAUGAGGAUCACCCAUGUAGGAUAUGCUGCUCUCGGUGUGGCAGAAGGGCGUGUGUGUU”, the “apparent Kd” value came to 24.4 nM under setting [1] and 39.5 nM under setting [2].

In the case of “AAGUAUAGAGGAUAUAGUAGGUACAACAUGAGGAUCACCCAUGUUCUUCAUAACGUAUUUCUAGAAGGCUGAUAAA”, the “apparent Kd” value stood at 156 nM under setting [1] and 353 nM under setting [2].

Regarding “AGCUAGUACCGAGGAUAUACAUACAUGAGGAUCACCCAUGUAUACAUGAAUAAAUGAGACUACAUGUAGAAGGCGGUACUAGCA”, the “apparent Kd” value came to 71.1 nM under setting [3] and 20 nM under setting [4].

On to “UGAGCGACCACAGGAUAUACUCGGGAAGACCAAGUAGAAGGGUGGAAGAGCGUGCAGUGACAUGAGGAUCACCCAUGUGGUUGU”, for which the “apparent Kd” value runs as follows: under setting [3], 143 nM; under setting [4], 97.3 nM.

With “AUAAAACAUGAGGAUCACCCAUGUAGAAACAUGGGAGGAUAUACAAAGACGAAAGUCAAAGUAGAAGGCCUAAAAG”, the “apparent Kd” value is, setting by setting: under setting [3], 462 nM; under setting [4], 311 nM.

“GCGACGAAAGUCGAACGAUGUAGCAGAAGGACAUGAGGAUCACCCAUGUCAGCUGUAACAGCCAUGUAGGAUAUGCUACAUCGC”: the “apparent Kd” value under setting [1] is 4.19 nM and the “apparent Kd” value under setting [2] turned out to be 5.42 nM.

On to “GUCAGCUCGUGAGGAUAUACAACACUGUUUCGGCAGUGUAUUAAGAUCACAUGAGGAUCACCCAUGUAGAAGGCACGAGCUGAU”, for which the “apparent Kd” value amounted to 13.7 nM under setting [1] and 262 nM under setting [2].

For “UUGGCGCGAUCCUGGGUCUCACAUGAGGAUCACCCAUGUAGAGAGGAUAUGCAUAGGGCCCAUUGGCAGAAGGCUCUACAUGAG”, the “apparent Kd” value under setting [1] is 101 nM and the “apparent Kd” value under setting [2] amounted to 47.3 nM.

On to “GCACAUUUGUAAGGAUAUACAACAUGAGGAUCACCCAUGUGUUGGAAUUUAGUAGAAGGUACAGACAUGAGGAUCACUUUUGUA”, for which the “apparent Kd” value worked out at 174 nM under setting [3] and 102 nM under setting [4].

Turning to “AAUAACAGAGGAUAUACUGUUUUAUGUAUUUAUUAUUUUAAACAUGAGGAUCACCCAUGUAGAAGGCUGAAUGA”, the “apparent Kd” value reads like this: under setting [1], 23.8 nM; under setting [2], 22 nM.

For “AACCUAUUACAGAAGGCCAGCUACAUGAGGAUCACCCAUGUCGAGUCAUGGAGGAUAUGUAGUAAUUUACUCACAGAUGAGUGC”, the “apparent Kd” value by setting is: under setting [3], 25.8 nM; under setting [4], 5.31 nM.

Take “CAAUUUAUAGCAGGAUAUAUAAUACAAUGAUUAAUAGAAGGGUUUAAUACAUGAGGAUCACCCAUGUCAUGUGUCAUAAUAACC”: the “apparent Kd” value is, setting by setting: under setting [1], 33.4 nM; under setting [2], 28.8 nM.

Take “GUCGGAAACGACAAAAGUAGCAUAGGAGAAGGUUCAUUAAACAUGAGGAUCACCCAUGUAAUUGGGAAGGAUAUCCUAUGCUAC”: the “apparent Kd” value by setting is: under setting [3], 16.2 nM; under setting [4], 9.16 nM.

On to “UAAAAGACUAGCAAAUAAUCCUUCACAUGAGGAUCACCCAUGUAGGAUAUGAGCAGAAAAUCUGCUCAGAAGGACAUGCUAGUC”, for which the “apparent Kd” value is 3.22 nM under setting [1] and 3.68 nM under setting [2].

Take “GCUGACGAUGUAGGAUAUCAGUAUAAUAAAUACUGAGAAGGACAUGAGGAUCACCCAUGUAAAACUCCGUCAGCGAGGAAACUC”: the “apparent Kd” value is, setting by setting: under setting [1], 16.6 nM; under setting [2], 19.4 nM.

“GGAGCUCCUGACAUGAGGAUCACCCAUGUUCACUUAUUAAAUCAGGAUAUCGUCUCGAAACGAGACGAGAAGGGAUAUGCUCCU”: the “apparent Kd” value by setting is: under setting [3], 7.67 nM; under setting [4], 7.01 nM.

As for “AAAAUGCAAGGAUAUACAUGAGGAUCACCCAUGUAGAAGGAAGCGAGGGUUUCCUGCUGUAGAAGGUGCUACAG”, the “apparent Kd” value by setting is: under setting [1], 23 nM; under setting [2], 20.5 nM.

Turning to “AUGUCCUGAGGAUAUGGUCCAUUACACAUGAGGAUCACCCAUGUGGGUCUCGCCUGUAGGCCAGAAGGUAGGUCUU”, the “apparent Kd” value by setting is: under setting [1], 52.8 nM; under setting [2], 49.5 nM.

On to “AUGUGGUGCGUAGGAUAUCAUUAAAGAAAACCCUGAGAAGGACGUGAGGACAUGAGGAUCACCCAUGUGGAUCACCCAUGUCAA”, for which the “apparent Kd” value is 316 nM under setting [1] and 278 nM under setting [2].

For “GUUGUGUGAGGAUAUGCCUGGCCGUGAGGCCAGGUUGGGUGGCAGAAGGUACAUGAGGAUCACCCAUGUACGGG”, the “apparent Kd” value is, setting by setting: under setting [1], 30 nM; under setting [2], 22.7 nM.

Take “CUCGUGUCGGAGGAUAUCCAGCGCGAAAAUAAAGGAGAAGGCCGCACAUGAGGAUCACCCAUGUAACAUGGUCC”: the “apparent Kd” value reads like this: under setting [1], 56.2 nM; under setting [2], 76.4 nM.

With “AGCUGUGGCCGAGGAUAUCUGAACUUUCAAACCGAAAUAUAAUCGGACAUGAGGAUCACCCAUGUAGAGAAGGCGGUCUCAGCA”, the “apparent Kd” value came to 16 nM under setting [1] and 13.6 nM under setting [2].

With “GACUGCCGAGGAUAUACAUGAGGAUCACCCAUGUGCUUCAGCAUUUUUUGAUGCAUGGGUAGAAGGCGGUAGUU”, the “apparent Kd” value stood at 453 nM under setting [1] and 326 nM under setting [2].

On to “GCAGCGUAUGUAGGAUAUCGGUCAGUUUCUGAUCGAGAAGGACAUGAGGAUCACCCAUGUAAAUUACCGACUCUGUCGGGCUGC”, for which the “apparent Kd” value stood at 6.64 nM under setting [1] and 8.6 nM under setting [2].

Consider “AUUUAUGGCCAGAAGGACAUGAGGAUCACCCAUGUAGGAUAUGGACGAUUUUGCUCGGCGGUUUGUUUACGAAGCACCGGUGGU”, for which the “apparent Kd” value runs as follows: under setting [3], 12.8 nM; under setting [4], 6.91 nM.

As for “GGUGGACAUGAGGAUCACCCAUGUGAGGAUAUCGGCUGGCUAGCGGCGGAUGGCUUCUCGAGAAGGCGCAUUGU”, the “apparent Kd” value worked out at 86.4 nM under setting [1] and 75 nM under setting [2].

In the case of “UUUACGUGAGGAUAUGCGAAUAGUACGUAAGUCAUACAGACGCAGAAGGCACAUGAGGAUCACCCAUGUGAACC”, the “apparent Kd” value is, setting by setting: under setting [1], 22.7 nM; under setting [2], 80.4 nM.

For “AAGUGCAUAGGAUAUAUAUGGAUAUACAUUUAUGUAGAACUACAUGAGGAUCACCCAUGUAGAAGGAUGCAAUA”, the “apparent Kd” value stood at 21.5 nM under setting [1] and 36.8 nM under setting [2].

For “CUCGGACAUGAGGAUCACCCAUGUGAGGAUAUGGUGCUAUCGUCAUUAGACGAUUGCGUUAGAAGGCACAAAUG”, the “apparent Kd” value stood at 41.5 nM under setting [1] and 54.6 nM under setting [2].

For the sequence “CUUGUGUUAGGAUAUGCGCCCUGCAGAAGCAGGGCCAGAGAGCAGAAGGAACAUGAGGAUCACCCAUGUGUGAC”, the “apparent Kd” value is, setting by setting: under setting [1], 65.5 nM; under setting [2], 53.7 nM.

Regarding “CGUGCGUAUGUGAGGAUAUGCUGGUCCUUGGAUCGGCAGAAGGCACAUGAGGAUCACCCAUGUGGUGUCGUACC”, the “apparent Kd” value by setting is: under setting [1], 187 nM; under setting [2], 35.9 nM.

With “CUUUUGUGAGGAUAUCAGUAGUAAAUAAAUAAAAUUACUACUGAGAAGGCACAUGAGGAUCACCCAUGUUCCUC”, the “apparent Kd” value by setting is: under setting [1], 41.2 nM; under setting [2], 305 nM.

For “UAAGUGUGAGGAUAUGGUAAAGAUAAGAUGAUGAAAGAACUCCAGAAGGCACAUGAGGAUCACCCAUGUAGAUG”, the “apparent Kd” value came to 39.4 nM under setting [1] and 141 nM under setting [2].

As to “CAGCGAUAGCUGAACAAUCUAUCUGAGGAUAUUCAUAAAACAUGAGGAUCACCCAUGUGAAAUUGGGAGAAGGCAGAUAGAUUG”, the “apparent Kd” value stood at 7.7 nM under setting [3] and 4.42 nM under setting [4].

As to “GUGACGAAUGUAGGAUAUGCUGAGGAAUACUCAGCAGAAGGACAUGAGGAUCACCCAUGUCAUCCUUAUAAUGAAUAACGUCAC”, the “apparent Kd” value by setting is: under setting [1], 13.8 nM; under setting [2], 18.3 nM.

As for “UUUGUCUGUGUGAGGAUAUACUUUGUUUGGUCGUUGUAGAAGGCACAUGAGGAUCACCCAUGUAUUUUGUUGUG”, the “apparent Kd” value by setting is: under setting [1], 28.7 nM; under setting [2], 31.7 nM.

As to “AACAAUCUAUCUGAGGAUAUCAUGAAAAAAACAUGAGGAUCACCCAUGUGCAGGAAAACUGCAUAUGAGAAGGCAGAUAGAUUGU”, the “apparent Kd” value under setting [3] was 603 nM and the “apparent Kd” value under setting [4] turned out to be 26.2 nM.

“GAGCUAUGAGGAUAUGCAUAUAUACGGAUUCGUGUAGUACUACAUGAGGAUCACCCAUGUAGAAGGCGUGGCAG”: the “apparent Kd” value worked out at 13.1 nM under setting [1] and 15.1 nM under setting [2].

As to “CAAAGGACAGGAUAUGCGAGGGAGCCCGUGCAGGUCGCCCAACAUGAGGAUCACCCAUGUAGAAGGGUCAAAAC”, the “apparent Kd” value by setting is: under setting [1], 32.8 nM; under setting [2], 25.8 nM.

For the sequence “GUCAGCUCGUGAGGAUAUACAUGUGCUGGAGACAGCACUAUUAAGAUCACAUGAGGAUCACCCAUGUAGAAGGCACGAGCUGAU”, the “apparent Kd” value runs as follows: under setting [1], 50.4 nM; under setting [2], 620 nM.
